ChEMBL document CHEMBL1155880, “Slow self-activation enhances the potency of viridin prodrugs” (J Med Chem, 2008)

Key:
A549 [1] = experiment: Cellular uptake in human A549 cells at 10 uM by FACS relative to initial rate; type: ADME, cell-based; settings: a549, 10 µM
Procedure, shortened: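 A549 cells incubated with 10 μM NBD-labelled compound for varying times, then detached with trypsin and analysed by FACS. Fluorescence over time is expressed as relative cellular fluorescence: the geometric mean of exposed cells divided by the geometric mean of unexposed cells.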

A549 [2] = experiment: Antiproliferative activity against human A549 cells after 48 hrs by SRB method; type: functional, cell-based; settings: A549, 48 h
[3] = Chemical stability assessed as half-times of wortmannin formation at pH 6.8 in phosphate buffer saline; type: physicochemical
Procedure, shortened: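 Compounds were incubated at 1.5 mM Wm equivalents in PBS, pH 6.8, 37°C. Wm (or NBD-Wm) formation was followed by reverse-phase C18 HPLC with methyl-4-hydroxybenzoate as internal standard. For NBD derivatives, 10% acetonitrile and 5% DMSO were added to keep the released product in solution. Half-lives of formation were derived from this.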

Row | Drug uptake (A549 [1]) | Activity [3] [h] | Compound | IC50 (A549 [2]) [µM]
1 | 0.0271 | > 100 | COC[C@H]1OC(=O)/C(=C\NCCCCCC(=O)O)C2=C(O)C(=O)C3=C([C@H](OC(=O)CCCCN(C)c4ccc([N+](=O)[O-])c5nonc45)C[C@]4(C)C(=O)CC[C@@H]34)[C@]21C | 48.7
2 |  | 8.7 | COC[C@H]1OC(=O)/C(=C\N(C)CCCCCC(=O)O)C2=C(O)C(=O)C3=C([C@H](OC(C)=O)C[C@]4(C)C(=O)CC[C@@H]34)[C@]21C | 0.96
3 | 1.199 | 1.87 | COC[C@H]1OC(=O)/C(=C\N(C)c2ccncc2)C2=C(O)C(=O)C3=C([C@H](OC(=O)CCCCN(C)c4ccc([N+](=O)[O-])c5nonc45)C[C@]4(C)C(=O)CC[C@@H]34)[C@]21C | 9.99
4 |  | > 100 | COC[C@H]1OC(=O)/C(=C\NCCCCC(NC(C)=O)C(=O)O)C2=C(O)C(=O)C3=C([C@H](OC(C)=O)C[C@]4(C)C(=O)CC[C@@H]34)[C@]21C (stereo partly drawn) | 29.8
5 | 1 | 2.3 | COC[C@H]1OC(=O)/C(=C\N(C)c2ccncc2)C2=C(O)C(=O)C3=C([C@H](OC(C)=O)C[C@]4(C)C(=O)CC[C@@H]34)[C@]21C | 9.86
6 |  |  | COC[C@H]1OC(=O)c2coc3c2[C@@]1(C)C1=C(C3=O)[C@@H]2CCC(=O)[C@@]2(C)C[C@H]1OC(C)=O [WORTMANNIN] | 11.4

Row | Compound | Drug uptake (A549 [1]) | Activity [3] [h] | IC50 (A549 [2]) [µM]
7 | COC[C@H]1OC(=O)c2coc3c2[C@@]1(C)C1=C(C3=O)[C@@H]2CCC(=O)[C@@]2(C)C[C@H]1OC(=O)CCCCN(C)c1ccc([N+](=O)[O-])c2nonc12 | 1 |  | 12.2
8 | COC[C@H]1OC(=O)/C(=C\N(C)CCCCCC(=O)O)C2=C(O)C(=O)C3=C([C@H](OC(=O)CCCCN(C)c4ccc([N+](=O)[O-])c5nonc45)C[C@]4(C)C(=O)CC[C@@H]34)[C@]21C | 0.187 | 8 | 3.85
9 | COC[C@H]1OC(=O)/C(=C\N2CCCC2C(=O)O)C2=C(O)C(=O)C3=C([C@H](OC(C)=O)C[C@]4(C)C(=O)CC[C@@H]34)[C@]21C (stereo partly drawn) |  | 9.9 | 1.79
10 | COC[C@H]1OC(=O)/C(=C\NCCCCC(=O)O)C2=C(O)C(=O)C3=C([C@H](OC(C)=O)C[C@]4(C)C(=O)CC[C@@H]34)[C@]21C |  | > 100 | 27.9
